PP5 primary = PP5 (human) phosphatase inhibition | inhibition, % at 6.7 µM | 0.18% of 320,000 active | purified PP5c, OMFP substrate fluorescence | P53041;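 active means inhibition above the campaign's mean inhibition across all tested compounds plus 3 SD, cut at about 9.5% in these data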
PREPL inhibitor = inhibitors of human prolyl oligopeptidase-like enzyme PREPL. recombinant PREPL, fluorescence polarization activity-based probe. inhibition, % at 5.96 µM. 0.68% of 320,000 active. AID 2751; in the data active means inhibition above about 43%
UBC13 inh = inhibitors of human UBC13 polyubiquitin chain formation; P61088; TR-FRET; inhibition, % at 20 µM; 0.47% of 330,000 active; AID 485273; in the data active means inhibition above about 45%, passing the limit was not always enough
Target sequence (P61088 whole entry, looked up): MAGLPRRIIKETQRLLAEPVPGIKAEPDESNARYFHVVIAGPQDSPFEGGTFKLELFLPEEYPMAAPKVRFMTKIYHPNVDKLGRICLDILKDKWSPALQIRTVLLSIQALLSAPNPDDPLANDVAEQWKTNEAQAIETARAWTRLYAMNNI
UCH37 inh = blocks the human deubiquitinase UCH37; purified proteasome/UCH37, Ub-AMC cleavage fluorescence; inhibition, % (no concentration beside the values); 0.33% of 330,000 active;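 active means mean inhibition over replicate wells above about 20%, limit read from the data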
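Material: Human UCH37 enzyme supplied as purified proteasome complex | Schedule: 30 min preincubation with enzyme, 25 min cleavage at room temperature | Detection: AMC fluorescence 355/460 nm | Measure: % inhibition of Ub-AMC cleavage fluorescence | Controls: Wells without proteasome as full block, compound-free enzyme plus substrate as uninhibited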
CTSL1 counter = cathepsin L1 inhibition, PFM18AAP counter-screen; AID 1906; inhibition, % at 5.96 µM; recombinant F. hepatica cathepsin L1, Z-Leu-Arg-MCA fluorescence; 0.49% of 300,000 active;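 active means inhibition above the mean of all tested compounds plus 3 SD, set per screening campaign, cut at about 17% in these data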
PP1 inh = counter-screen for PP5 inhibitors: inhibitors of human PP1-alpha. inhibition, % at 6.7 µM. P62136. 0.9% of 320,000 active. purified PP1alpha, OMFP fluorescence;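 active means inhibition above the mean inhibition of all tested compounds plus 3 SD, computed separately for each screening campaign, cut at about 15% in these data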
Target sequence (P62136 whole entry, looked up): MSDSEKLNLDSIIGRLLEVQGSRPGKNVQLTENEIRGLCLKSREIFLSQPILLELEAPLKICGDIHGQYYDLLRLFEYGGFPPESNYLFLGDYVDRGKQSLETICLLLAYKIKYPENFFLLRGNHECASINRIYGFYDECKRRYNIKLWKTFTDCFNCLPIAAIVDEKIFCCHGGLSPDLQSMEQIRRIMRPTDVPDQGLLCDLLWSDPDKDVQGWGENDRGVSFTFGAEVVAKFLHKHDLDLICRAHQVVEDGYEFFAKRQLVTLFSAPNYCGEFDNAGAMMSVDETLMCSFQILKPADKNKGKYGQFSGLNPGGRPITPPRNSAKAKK
A number is an active result; 0 = inactive; - = no result shown. Sampled rows, rich in hits. Any-hit rate of the full collection: about 2.3%.

SMILES | PP5 primary | PREPL inhibitor | UBC13 inh | UCH37 inh | CTSL1 counter | PP1 inh
COC(=O)c1cc[n+](CC(=O)c2ccccc2)cc1 | 0 | 0 | 0 | 23 | 0 | 0
O=S(=O)(O)CCS | 0 | 0 | 0 | 0 | 0 | 0
CCCCC(=O)N/N=C/c1ccc(-c2ccc([N+](=O)[O-])cc2)o1 | 0 | 0 | 0 | - | 0 | 0
Cc1noc(NS(=O)(=O)c2ccc(NC(=O)CC34CC5CC(CC(Br)(C5)C3)C4)cc2)c1C | 0 | 0 | 0 | 0 | 19.7 | 0
NC(=S)N/N=C\c1c(OCc2ccccc2Cl)ccc2ccccc12 | 0 | 0 | 0 | - | 30 | 0
Cc1cccc(OCC(=O)Nc2cc(C)on2)c1 | 0 | 0 | 0 | 34 | 0 | 0
O=C(NN=Cc1ccc(Cl)s1)c1ccc(Cn2cccn2)o1 | - | - | - | 0 | - | -
COc1ccc(NS(=O)(=O)c2cccc(C(=O)NN=Cc3ccc(O)cc3)c2)cc1 | - | - | - | 0 | - | -
Cc1cc(C(=O)NN=Cc2cc([N+](=O)[O-])cc(C)c2O)n[nH]1 | - | - | - | 0 | - | -
Cc1cc(C)c(OCC(=O)Nc2nc(-c3ccccn3)cs2)c(C)c1 | 0 | 0 | 0 | 0 | 0 | 0
O=C(NCc1ccco1)/C(=C\C=C\c1ccccc1)NC(=O)c1ccco1 | 0 | 0 | 0 | 0 | 17 | 0
O=C(O)CCC(=NNC(=O)CNC(=O)Cc1ccccc1)c1ccccc1 | - | - | - | 0 | - | -
CCCN(CCC)c1nc(C#N)nc(N(CCC)CCC)n1 | 0 | 0 | 0 | 0 | 18 | 0
Nc1cc(OC(=O)c2cccs2)nn1S(=O)(=O)c1ccccc1 | 0 | 0 | 0 | 0 | 0 | 15.5
COc1ccccc1C=NNC(=O)c1cc2c(ccc3ccccc32)o1 | - | - | - | 0 | - | -
CCOC(=O)C(C(=O)NCC1CCCO1)C1CCCCC1 (stereo not given) | 0 | 0 | 0 | 0 | 17.1 | 0
CC1=C(/C=C/C(C)=C/C=C/C(C)=C/CO)C(C)(C)CCC1 | 0 | 0 | 0 | 78 | 0 | 0
N=C(N)SCc1ccc(Cl)cc1Cl | 0 | 0 | 0 | 0 | 0 | 15
Cc1ccc(-n2ncc3c(SCC(=O)NNC(=O)C(C)C)ncnc32)cc1 | 0 | 0 | 0 | 0 | 0 | 0
Cc1ccc(SCc2c(C(=O)NN=Cc3ccccc3)nnn2-c2nonc2N)cc1 | - | - | - | 0 | - | -
N#CC(=NNc1ccc(S(=O)(=O)N2CCOCC2)cc1)C(N)=S | - | - | - | 22 | - | -
Cc1cccc(OCCN2C(=O)c3ccccc3C2=O)c1 | 0 | 0 | 0 | 0 | 0 | 0
COc1ccccc1/C=C(/CC(=O)NCc1ccc(F)cc1)c1nc2ccccc2s1 | 0 | 0 | 0 | 0 | 0 | 16
COCCOC(=O)C1=C(C)NC(SCC(=O)NC(C)(C)C)=C(C#N)C1c1ccco1 (stereo not given) | - | - | 0 | 0 | - | -
CC(NC(=O)Nc1ccccn1)N1C(=O)C2C3C=CC(C3)C2C1=O (stereo not given) | 0 | 0 | 0 | 23 | 0 | 0
SMILES | PP5 primary | PREPL inhibitor | UBC13 inh | UCH37 inh | CTSL1 counter | PP1 inh
CC(C)C(=O)Nc1ccc(C(=O)NN=CC2CC3C=CC2C3)cc1 (stereo not given) | - | - | - | 0 | - | -
Cc1cccc2cc(-c3nc4c(C)cccn4c3NCc3ccco3)c(=O)[nH]c12 | 0 | 0 | 0 | 25 | 0 | 0
N/C(=N\c1nc(CSc2nnnn2-c2ccccc2)cc(=O)[nH]1)Nc1ccccc1 | 0 | 0 | 0 | 0 | 0 | 0
CC(=NOC(=O)c1ccc(Cl)cc1)c1sc(-c2ccccc2)nc1C | - | - | - | 0 | - | -
O=C(NN=Cc1ccc(Cl)cc1)c1ccc2c(c1)OCO2 | - | - | - | 0 | - | -
COc1cc(/C=C(/C#N)C(=O)Nc2ccccc2)c(Br)cc1OCc1ccc(C(=O)O)cc1 | 0 | 0 | 0 | 0 | 0 | 0
CCCN1C(=O)C(O)(CC(C)=NO)c2ccccc21 (stereo not given) | - | - | - | 0 | - | -
COc1ccc(NC(=O)c2cc3n(n2)C(C(F)(F)F)CC(c2ccc4c(c2)OCO4)N3)cc1OC (stereo not given) | 0 | 46 | 0 | 0 | 0 | 0
CCOc1ccccc1C(=O)NN=Cc1ccoc1 | - | - | - | 0 | - | -
CNC(=O)c1cc(Oc2ccc(NC(=O)Nc3ccc(Cl)c(C(F)(F)F)c3)cc2)ccn1 | 0 | 0 | 0 | 31.2 | - | 0
Cn1c(=O)c2cc(NCc3ccccc3)nnc2n(C)c1=O | 0 | 0 | 0 | 0 | 56.6 | 0
O=c1cc(CSc2nnnn2-c2ccccc2)nc(Nc2ccc(F)cc2)[nH]1 | 0 | 0 | 0 | 0 | 0 | 15
CC(=NNc1cc(Cl)nc(C)n1)c1ccc(C)cc1 | - | - | - | 0 | - | -
Cc1ccccc1OC(C)C(=O)NC1CCCC1 (stereo not given) | 0 | 0 | 0 | 28.3 | 0 | 0
Cc1nonc1NC(=O)CSc1nc2ccccc2[nH]1 | 0 | 0 | 0 | 0 | 17 | 0
FC(F)(F)c1ccc2c(c1)NCC1CCCN21 (stereo not given) | 0 | 0 | 0 | 0 | 22 | 0
NC(=S)NN=Cc1c(O)ccc2ccccc12 | - | - | - | 0 | - | -
CCCCCOC(=O)C1C2C=CC3(CN(c4ccccc4C)C(=O)C13)O2 (stereo not given) | 0 | 0 | 0 | 0 | 19 | 0
CC(C)C(C(=O)C=[N+]=[N-])N1C(=O)c2ccccc2C1=O (stereo not given) | 0 | 0 | 0 | 0 | 20.9 | 0
COc1ccccc1NS(=O)(=O)c1ccc(N/N=C/c2ccccc2OCC(=O)O)c([N+](=O)[O-])c1 | 0 | 0 | 0 | - | 0 | 0
C(=C\c1ccccc1)/C=N/Nc1nc2ccccc2[nH]1 | 0 | 0 | 0 | - | 0 | 16
O=C(CC(c1ccco1)C1CCCCC1=O)c1ccco1 (stereo not given) | 0 | 0 | 0 | 0 | 64 | 0
O=C1COc2ccc(C(=O)COC(=O)CNC(=O)C3CCCCC3)cc2N1 | 0 | 0 | 0 | 0 | 31 | 0
CN(C)/C=N/NC(=O)c1ccccc1 | 0 | 0 | 0 | - | 0 | 0
O=C(CSc1ccccc1)Nc1nccs1 | 0 | 0 | 0 | 0 | 0 | 0
SMILES | PP5 primary | PREPL inhibitor | UBC13 inh | UCH37 inh | CTSL1 counter | PP1 inh
COc1ccc(C(=O)COC(=O)CNC(=O)C2CCCCC2)c(OC)c1 | 0 | 0 | 0 | 0 | 35 | 0
COc1cccc(NC(=O)CC(C)=NNC(=O)c2ccccc2Cl)c1 | - | - | - | 0 | - | -
COc1cc(C=NO)cc(Br)c1OCC(=O)NCc1ccccc1 | - | - | - | 0 | - | -
CC(=NNS(=O)(=O)c1ccc(C)cc1C)c1ccc2c(c1)OCO2 | - | - | - | 0 | - | -
CCC(C)Oc1ccc(C(=O)Nc2ccc(CN3CCOCC3)cc2)cc1 (stereo not given) | - | - | 0 | 0 | - | -
Cc1ccc(C(=O)C2=C(O)C(=O)N(Cc3cccnc3)C2c2ccc(Cl)cc2)o1 (stereo not given) | 0 | 0 | 0 | 0 | 0 | 16
COc1ccc(N2CCN(Cc3nc4ccsc4c(=O)[nH]3)CC2)cc1 | 0 | 0 | 0 | 0 | 0 | 0
Cc1ccc2nc(-c3ccc(NC(=O)COC(=O)c4ccco4)cc3)sc2c1 | 0 | 0 | 0 | 0 | 0 | 0

Screening data (PubChem BioAssay)
